Assay outcomes deposited in PubChem BioAssay by several laboratories.
A selection: hits, their analogues and other compounds. The true share with any hit is near 2.1%.
b-catenin transl = beta-catenin nuclear translocation modulation | HeLa beta-catenin nuclear translocation, immunofluorescence imaging | nuclear translocation activity, % at 5 µM | 0.3% of 190,000 active;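 active = nuclear translocation activity above 50% at 5 µM, with a well cell count of 50 or more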;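 note: per-cell ratio of nuclear to cytoplasmic median beta-catenin stain intensity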
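Technique: fluorescence imaging of beta-catenin antibody stain plus DAPI / Material: human HeLa cell line / Incubation: compound treatment 24 h, 37°C, 5% CO2 / Read-out basis: % activation of per-cell nuclear versus cytoplasmic median beta-catenin signal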
Ba/F3 V617F tox = reduce viability of Ba/F3 cells dependent on JAK2V617F. Ba/F3 EpoR-JAK2V617F viability, ATP luminescence. inhibition, % at 5.6 µM. 1.1% of 220,000 active;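 active = inhibition above the campaign mean plus 3 SD over all tested compounds, cut at about 24% in these data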;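 note: cytokine-independent growth of Ba/F3 cells driven by EpoR plus mutant JAK2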
IEC-6 cytotox = IEC-6 cytotoxicity, counter-screen for KLF5 inhibitors; luminescence viability; inhibition, % at 5 µM; 0.78% of 290,000 active; AID 1825; in the data active = inhibition above about 22%
KLF5 inh = suppresses KLF5 promoter-driven expression | 0.23% of 290,000 active | AID 1700 | inhibition, % at 5 µM | DLD-1 KLF5 promoter-luciferase reporter, luminescence;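 active = inhibition above a per-plate limit of that plate's mean compound inhibition plus 3 SD, cut at about 60% in these data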;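 note: higher means less KLF5 promoter-driven luciferase light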
BaF3 parental = reduces parental Ba/F3 cell viability, JAK2V617F counter-screen | inhibition, % at 5.6 µM | CellTiter-Glo ATP luminescence | 1.1% of 220,000 active;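 active = inhibition above a per-campaign cutoff, the mean inhibition of all tested compounds plus 3 SD, cut at about 27% in these data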
MT stabilize HCS = microtubule stabilization, imaging screen | HeLa tubulin immunostaining HCS, 24 h; share of cells brighter than vehicle mean+2SD | % tubulin-high responders, % at 10 µM | 0.83% of 200,000 active;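 active = plate Z-score above 3 for both tubulin-high and condensed-nucleus cell shares, with cell loss under 80%, at 10 µM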;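 note: anti alpha tubulin signal scored within the nucleus-defined area of each cell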
BaF3 tox 2 = parental Ba/F3 viability inhibition for JAK2V617F counter-screen; shares compounds with Ba/F3 V617F tox; CellTiter-Glo luminescence; cells kept alive by added IL-3; inhibition, % at 5.6 µM; 31% of 580 active; AID 1520;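 active = cell growth inhibition above the hit limit set in the earlier mutant JAK2 cell screen, cut at about 27% in these data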
JAK2V617F conf = Ba/F3 EpoR-JAK2V617F viability loss, confirmation | shares compounds with Ba/F3 V617F tox | CellTiter-Glo luminescence | 66% of 580 active | inhibition, % at 5.6 µM;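 active = mean inhibition above the hit cutoff derived in the earlier primary screen, cut at about 25% in these data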;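 note: higher means lower luminescence from reduced cell ATP and viability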
Each line names hits and unclear results; the compound was inactive in the other large screens (follow-up assays come after a bar, where shown).

CCN(CC)CCn1nc(C)nc1-c1ccccc1O	none (no result: b-catenin transl)
O=C1OC(/C(=C\Nc2cc(Cl)ccc2O)[N+](=O)[O-])c2ccccc21 (configuration not stated)	Ba/F3 V617F tox 45.9 | BaF3 tox 2 inactive | JAK2V617F conf 55.9
COc1ccc(/C=C2\Cc3ccccc3C2=O)cc1OC	none (no result: MT stabilize HCS)
O=C(Nc1cccc(NC(=O)c2cccs2)c1)c1ccc([N+](=O)[O-])o1	Ba/F3 V617F tox 39.5, IEC-6 cytotox 64.3 (no result: MT stabilize HCS) | BaF3 tox 2 inactive | JAK2V617F conf 72.0
O=C(Nc1cccc2c1[nH]c1ccccc12)C(F)(F)F	Ba/F3 V617F tox 53.1 | BaF3 tox 2 inactive | JAK2V617F conf 52.2
C(=C\c1ccc2ccccc2n1)/c1ccccc1	none (no result: MT stabilize HCS)
CCCCC(CC)CNC(=O)c1cc2ccccc2c(=O)o1 (configuration not stated)	none (no result: b-catenin transl)
Cc1ccc2oc(=O)c(/C=C(\O)c3cccs3)nc2c1	none (no result: MT stabilize HCS)
O=C1/C(=C/c2ccc(O)c(O)c2)SC(=S)N1Nc1ccccc1	Ba/F3 V617F tox 38 | BaF3 tox 2 inactive | JAK2V617F conf 67
CCOC(=O)N1CCN(C(=O)c2ccc(NC(=O)c3ccc(C)cc3)cc2)CC1	Ba/F3 V617F tox 24 | BaF3 tox 2 inactive | JAK2V617F conf 32
S=C(NCCCN1CCOCC1)Nc1ccc(Cl)c(Cl)c1	none
CCCCCC[N+](C)(C)CCSSCC[N+](C)(C)CCCCCC	none (no result: MT stabilize HCS)
COc1ccc(-c2cnnc(N/N=C/c3ccc(O)c(O)c3)n2)cc1	Ba/F3 V617F tox 47 | BaF3 tox 2 83 | JAK2V617F conf 100
Cc1cccc(-c2nnc(SCC(=O)c3ccc(O)cc3O)n2C)c1	none (no result: b-catenin transl, Ba/F3 V617F tox, BaF3 parental, MT stabilize HCS)
COc1ccc([N+](=O)[O-])c(S(=O)(=O)c2ccccc2)n1	Ba/F3 V617F tox 93 (no result: MT stabilize HCS) | BaF3 tox 2 34 | JAK2V617F conf 85
Nc1nc(N)c2nc(-c3ccccc3)c(N)nc2n1	Ba/F3 V617F tox 30.2 | BaF3 tox 2 inactive | JAK2V617F conf 73.0
Oc1ccccc1OCCOc1ccccc1OCCOc1ccccc1O	Ba/F3 V617F tox 25.6 (no result: MT stabilize HCS) | BaF3 tox 2 inactive | JAK2V617F conf 71.2
Cc1ccc(Nc2nc(N)nc(CCl)n2)cc1	Ba/F3 V617F tox 33.9 (no result: MT stabilize HCS) | BaF3 tox 2 inactive | JAK2V617F conf 57.9
CC1CCC(C(C)C)C(OC(=O)CSc2nccc(=O)[nH]2)C1 (configuration not stated)	none (no result: b-catenin transl)
CCOc1c(C)cc(S(=O)(=O)NCc2ccccn2)c(C)c1C	none (no result: b-catenin transl, Ba/F3 V617F tox, BaF3 parental, MT stabilize HCS)
COc1ccccc1N1CC(C)(C)C(=O)N(C(=O)c2c(F)cccc2Cl)C1=S	none (no result: MT stabilize HCS)
CC(C)(C)c1ccc(OCc2ccc(C(=O)N/N=C/c3ccc(O)c(O)c3)cc2)cc1	Ba/F3 V617F tox 100.8 | BaF3 tox 2 81.0 | JAK2V617F conf 99.3
COc1ccc([N+](=O)[O-])c(S(=O)(=O)c2ccc(Cl)cc2)n1	Ba/F3 V617F tox 43 (no result: MT stabilize HCS) | BaF3 tox 2 inactive | JAK2V617F conf 70
CSCC[C@H](NC(=O)c1nn(C)c(=O)c2ccccc12)c1nc2ccccc2[nH]1	none
O=c1c2ccccc2cnn1Cc1n[nH]c(=S)n1-c1ccccc1	none
O=C(COc1ncnc2sccc12)Nc1cccc(S(=O)(=O)N2CCCC2)c1	none (no result: MT stabilize HCS)
C/C(=C\C(=O)O)CC(=O)O	Ba/F3 V617F tox 53 | BaF3 tox 2 inactive | JAK2V617F conf inactive
O=C1CN=CN=CN1c1ccc(Cl)cc1Cl	none (no result: b-catenin transl)
CC1(C)CC(NC(=O)c2cc(S(=O)(=O)N3CCCCC3)ccc2Cl)CC(C)(C)N1	none (no result: b-catenin transl, Ba/F3 V617F tox, BaF3 parental, MT stabilize HCS)
CC(NC(=O)CCN1C(=O)c2ccccc2C1=O)c1ccccc1 (configuration not stated)	none (no result: b-catenin transl, Ba/F3 V617F tox, BaF3 parental, MT stabilize HCS)
COc1ccc(OCC(O)Cn2c(=N)n(CCN3CCCCC3)c3ccccc32)cc1 (configuration not stated)	Ba/F3 V617F tox 34 | BaF3 tox 2 inactive | JAK2V617F conf inactive
Cc1cccc(C=Nc2ccccc2C(N)=O)c1	none (no result: b-catenin transl)
COc1ccccc1COc1ccc2c(C)c(CC(=O)O)c(=O)oc2c1C	none (no result: b-catenin transl, Ba/F3 V617F tox, BaF3 parental, MT stabilize HCS)
CC(=O)c1ccc2cccc3c2c1N=CN3C	Ba/F3 V617F tox 50.0 | BaF3 tox 2 inactive | JAK2V617F conf inactive
CC1CCCN(CCCNC(=O)c2cc3c(Cl)nc4ccccc4c3s2)C1 (configuration not stated)	Ba/F3 V617F tox 63.1 | BaF3 tox 2 inactive | JAK2V617F conf 84.6
O=S(=O)(c1cnc(Cl)c(Br)c1)N1CCc2ccccc21	Ba/F3 V617F tox 28 (no result: MT stabilize HCS) | BaF3 tox 2 inactive | JAK2V617F conf 58
CC1(C)CC(NC(=O)C2CCCCC2)CC(C)(C)N1	none (no result: b-catenin transl, Ba/F3 V617F tox, BaF3 parental, MT stabilize HCS)
O=C(Nc1nc(-c2ccncc2)cs1)c1ccco1	none
O=C(/C=C1\NC2(CCCC2)Cc2ccccc21)C(=O)N/N=C/c1ccc(O)c(O)c1	Ba/F3 V617F tox 45.0 | BaF3 tox 2 inactive | JAK2V617F conf 95.2
CCCNC(=O)C/C(C)=N/NC(=O)COc1ccc(C)cc1Br	none
O=C1C(Nc2ccccc2)=C/C(=N/S(=O)(=O)c2cccs2)c2ccccc21	Ba/F3 V617F tox 46.0 | BaF3 tox 2 93.1 | JAK2V617F conf 96.3
COc1cccc(/C=N/NC(=O)c2c(C)nc3ccc(Br)cn23)c1O	Ba/F3 V617F tox 24 | BaF3 tox 2 62 | JAK2V617F conf 66
CN(C)c1ccc(/C=C2\SC(N3CCCCC3)=NC2=O)cc1	none (no result: b-catenin transl, Ba/F3 V617F tox, BaF3 parental, MT stabilize HCS)
COc1ccc(Nc2nc(N3CCCC3)nc3ccccc23)c(OC)c1	Ba/F3 V617F tox 47 (no result: b-catenin transl) | BaF3 tox 2 inactive | JAK2V617F conf inactive
Cc1cc(NC(=S)N(Cc2cccc(Br)c2)CC2CCC(C(=O)O)CC2)ccc1Cl (configuration not stated)	Ba/F3 V617F tox 29.2 | BaF3 tox 2 27.4 | JAK2V617F conf 37.9
COc1ccc(C2C=C(c3ccc(C)cc3)Nc3ncnn32)cc1 (configuration not stated)	none
CC(C)OCCCN1C(=O)c2[nH]nc(-c3ccccc3O)c2C1c1cccc(Cl)c1 (configuration not stated)	none
CCc1ccc(Nc2ccc(S(=O)(=O)N3CCOCC3)cc2[N+](=O)[O-])cc1	Ba/F3 V617F tox 81.7 | BaF3 tox 2 inactive | JAK2V617F conf inactive
O=C(NNC(=S)Nc1ccc(Cl)c(Cl)c1)c1ccccn1	Ba/F3 V617F tox 32 | BaF3 tox 2 51 | JAK2V617F conf 47
CCOc1ccc(Nc2nc(N)nc(CCl)n2)cc1	Ba/F3 V617F tox 98.6, IEC-6 cytotox 100.5 (no result: MT stabilize HCS) | BaF3 tox 2 inactive | JAK2V617F conf 99.2
COc1ccccc1/C=N\NC(=O)c1c(C)nc2ccc(Cl)cn12	none (no result: b-catenin transl, Ba/F3 V617F tox, BaF3 parental, MT stabilize HCS)
Cc1ccc(NCC(=O)N=Nc2c(O)[nH]c3ccc([N+](=O)[O-])cc23)cc1	none (no result: MT stabilize HCS)
